The record followed here is ChEMBL document CHEMBL3608246, “Novel benzidine and diaminofluorene prolinamide derivatives as potent hepatitis C virus NS5A inhibitors” (Eur J Med Chem, 2015).

Activity calls are given as the source filed them. The rule behind the calls is not given here.

Data set [1] concerns Hepatitis C virus. The experiment in a line: Antiviral activity against HCV genotype 1b NK/R2AN infected in human Huh7.5.1 cells expressing NS5A L31V mutant assessed as reduction in virus replication at 100 pM to 1 uM by luciferase reporter gene assay. Particulars: Hepacivirus hominis, subtype 1b NK/R2AN, Huh-7. The format is functional, organism-based. The procedure, abridged: (§1)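 Daclatasvir-resistant NS5A mutant RNAs were transcribed in vitro and electroporated into Huh7.5.1 cells grown in 12-well plates. At 4 h post-transfection, medium was replaced with DMEM containing serially diluted compounds. Cells were harvested 3 days later and Renilla luciferase activity was measured and normalized to mock-treated cells.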
Background: Reporter assays use an easily measured gene product as a stand-in for the process of interest.

For data set [2], the system named is Hepatitis C virus. The experiment in a line: Antiviral activity against HCV genotype 1b NK/R2AN infected in human Huh7.5.1 cells expressing NS5A Y93H mutant assessed as reduction in virus replication at 100 pM to 1 uM by luciferase reporter gene assay. The class given is functional, organism-based. Particulars: Hepacivirus hominis, subtype 1b NK/R2AN, Huh-7. Summed up: as §1

Data set [3] deals with Salmonella typhimurium. The data set can be described thus: Genotoxicity in Salmonella typhimurium TA98 assessed as induction of revertant colonies at 1 ug/plate in absence of S9 mix by Ames test relative untreated control. Particulars: salmonella enterica subsp. enterica serovar typhimurium. The format is toxicity, organism-based. On the technique in general: In the Ames test, an excess of revertant colonies over the control signals mutagenicity.

For data set [4], the system named is Hepatitis C virus. The experiment in a line: Antiviral activity against HCV genotype 1b NK/R2AN infected in human Huh7.5.1 cells assessed as reduction in virus replication in presence of 123 nM NS5B polymerase inhibitor sofosbuvir by luciferase reporter gene assay. The class given is functional, organism-based. Conditions: Hepacivirus hominis; subtype 1b NK/R2AN; Huh-7.

In data set [5] the test system is Salmonella typhimurium. The experiment in a line: Genotoxicity in Salmonella typhimurium TA98 assessed as induction of revertant colonies at 200 ug/plate in absence of S9 mix by Ames test relative untreated control. The format is toxicity, organism-based. Conditions: salmonella enterica subsp. enterica serovar typhimurium. The procedure, abridged: (§2)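 Ames test, Maron's method, histidine-requiring S. typhimurium TA98 and TA100, with and without S-9 mix; 200 µg/plate, vehicle and positive controls. Revertant colonies counted in triplicate (mean ± SD, n = 3); factor = treated/vehicle-control colonies; positive if ≥2-fold over vehicle.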

For data set [6], the system named is Salmonella typhimurium. The data set can be described thus: Genotoxicity in Salmonella typhimurium TA100 assessed as induction of revertant colonies at 200 ug/plate in absence of S9 mix by Ames test relative untreated control. The format is toxicity, organism-based. Particulars: salmonella enterica subsp. enterica serovar typhimurium. The procedure, abridged: as §2

In data set [7] the test system is Salmonella typhimurium. The data set can be described thus: Genotoxicity in Salmonella typhimurium TA98 assessed as induction of revertant colonies at 200 ug/plate in presence of S9 mix by Ames test relative untreated control. The class given is toxicity, organism-based. Conditions: salmonella enterica subsp. enterica serovar typhimurium. The procedure, abridged:
as §2

Data set [8] relates to Salmonella typhimurium. The experiment in a line: Genotoxicity in Salmonella typhimurium TA100 assessed as induction of revertant colonies at 200 ug/plate in presence of S9 mix by Ames test relative untreated control. The format is toxicity, organism-based. Conditions: salmonella enterica subsp. enterica serovar typhimurium. Summed up:
as §2

Data set [9] relates to Hepatitis C virus. The experiment in a line: Antiviral activity against HCV genotype 2a JFH5a infected in human Huh7.5.1 cells transfected with JFH5a-Rluc-ad34 assessed as reduction in virus proliferation by luciferase reporter gene assay. The class given is functional, cell-based, Hepacivirus hominis, Huh-7. Particulars: Hepatitis C virus, genotype 2a JFH5a, Huh-7.
Data set [10] relates to Hepatitis C virus. The data set can be described thus: Antiviral activity against HCV genotype 1b NK/R2AN infected in human Huh7.5.1 cells assessed as reduction in virus replication by luciferase reporter gene assay. Conditions: Hepatitis C virus, subtype 1b NK/R2AN, Huh-7. The class given is functional, organism-based, Hepacivirus hominis, subtype 1b NK/R2AN, Huh-7.
The nature of data set [11]: Cytotoxicity against human Huh7.5.1 cells. The format is cell-based, Huh-7.
Data set [12] deals with hERG (KCNH2) (Homo sapiens, UniProt Q12809). The experiment in a line: Inhibition of human ERG at 10 uM by fluorescence polarization assay based ligand binding assay. A general note: Polarisation of emitted light reports the rotation of a fluorescent probe.
Chain of hERG (KCNH2) (Q12809 whole entry): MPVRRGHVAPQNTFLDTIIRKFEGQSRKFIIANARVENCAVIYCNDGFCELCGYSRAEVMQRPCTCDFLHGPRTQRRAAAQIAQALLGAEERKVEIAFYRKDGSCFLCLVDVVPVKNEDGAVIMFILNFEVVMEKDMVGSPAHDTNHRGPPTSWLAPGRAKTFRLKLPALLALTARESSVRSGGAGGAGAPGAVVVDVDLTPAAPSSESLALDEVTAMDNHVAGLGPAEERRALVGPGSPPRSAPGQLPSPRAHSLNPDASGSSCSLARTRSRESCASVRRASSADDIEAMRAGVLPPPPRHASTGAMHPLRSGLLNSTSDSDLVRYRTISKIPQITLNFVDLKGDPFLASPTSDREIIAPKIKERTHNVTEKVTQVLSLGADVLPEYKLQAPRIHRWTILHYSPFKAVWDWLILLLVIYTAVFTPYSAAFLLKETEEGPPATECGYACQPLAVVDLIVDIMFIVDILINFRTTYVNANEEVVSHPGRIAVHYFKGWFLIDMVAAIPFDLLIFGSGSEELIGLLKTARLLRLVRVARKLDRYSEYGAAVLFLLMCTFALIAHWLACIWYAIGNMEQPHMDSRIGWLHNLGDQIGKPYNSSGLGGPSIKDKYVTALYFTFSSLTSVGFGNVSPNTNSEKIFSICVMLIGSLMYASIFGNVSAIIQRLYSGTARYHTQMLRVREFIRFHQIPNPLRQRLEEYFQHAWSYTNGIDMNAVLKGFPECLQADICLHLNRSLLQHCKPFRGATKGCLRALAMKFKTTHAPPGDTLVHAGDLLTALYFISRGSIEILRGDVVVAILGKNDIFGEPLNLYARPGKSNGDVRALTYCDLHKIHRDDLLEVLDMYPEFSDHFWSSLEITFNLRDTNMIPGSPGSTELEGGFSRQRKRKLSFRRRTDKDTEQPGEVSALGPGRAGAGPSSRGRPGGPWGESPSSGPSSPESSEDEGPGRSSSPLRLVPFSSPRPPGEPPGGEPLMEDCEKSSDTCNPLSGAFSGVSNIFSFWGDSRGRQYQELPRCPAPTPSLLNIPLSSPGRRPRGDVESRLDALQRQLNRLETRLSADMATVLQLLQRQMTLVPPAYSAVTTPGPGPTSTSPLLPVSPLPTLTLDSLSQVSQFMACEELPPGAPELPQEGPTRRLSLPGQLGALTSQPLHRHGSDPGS
Data set [13] in a line: Stability in human liver microsomes assessed as compound remaining at 1 uM after 0.5 hrs by LC-MS/MS method. The class given is ADME. Particulars: read-out: Stability. Summed up:
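Pooled human liver microsomal fraction with β-NADPH, compound at 1 µM, incubated over 30 min; remaining compound in supernatant quantified by LC-MS/MS.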

The target in data set [14] is T1, Cytochrome P450 1A2 (Homo sapiens, UniProt P05177).
T1 sequence (P05177 whole entry): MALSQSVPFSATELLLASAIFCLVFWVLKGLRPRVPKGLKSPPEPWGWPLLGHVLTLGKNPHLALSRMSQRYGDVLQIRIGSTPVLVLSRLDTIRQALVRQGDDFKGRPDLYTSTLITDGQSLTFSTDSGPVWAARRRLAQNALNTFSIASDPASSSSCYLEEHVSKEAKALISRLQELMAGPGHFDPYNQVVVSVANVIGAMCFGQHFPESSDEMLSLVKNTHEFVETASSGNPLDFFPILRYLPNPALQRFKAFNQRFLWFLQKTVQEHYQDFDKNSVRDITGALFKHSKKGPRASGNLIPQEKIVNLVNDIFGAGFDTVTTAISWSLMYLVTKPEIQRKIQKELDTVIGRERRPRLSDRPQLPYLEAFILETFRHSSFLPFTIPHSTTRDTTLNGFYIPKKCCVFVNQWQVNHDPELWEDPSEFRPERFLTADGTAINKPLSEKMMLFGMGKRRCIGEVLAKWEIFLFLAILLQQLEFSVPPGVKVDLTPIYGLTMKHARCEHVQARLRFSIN
The experiment in a line: Inhibition of human CYP1A2 by luminometry. The format is ADME. Summed up:
(§3)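 Human CYP1A2, 2C9, 2C19, 2D6 and 3A4 inhibition by P450-Glo luminescent assay per kit protocol; compounds at 100, 50, 10, 5, 1, 0.1 and 0.01 µM; luminometer read-out.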

Data set [15] deals with Cytochrome P450 2C9 (Homo sapiens, UniProt P11712). The experiment in a line: Inhibition of human CYP2C9 by luminometry. The class given is ADME. Summed up:
as §3

Data set [16] deals with Cytochrome P450 2D6 (Homo sapiens, UniProt P10635). The data set can be described thus: Inhibition of human CYP2D6 by luminometry. The format is ADME. The procedure, abridged: as §3
Chain of Cytochrome P450 2D6 (P10635 whole entry): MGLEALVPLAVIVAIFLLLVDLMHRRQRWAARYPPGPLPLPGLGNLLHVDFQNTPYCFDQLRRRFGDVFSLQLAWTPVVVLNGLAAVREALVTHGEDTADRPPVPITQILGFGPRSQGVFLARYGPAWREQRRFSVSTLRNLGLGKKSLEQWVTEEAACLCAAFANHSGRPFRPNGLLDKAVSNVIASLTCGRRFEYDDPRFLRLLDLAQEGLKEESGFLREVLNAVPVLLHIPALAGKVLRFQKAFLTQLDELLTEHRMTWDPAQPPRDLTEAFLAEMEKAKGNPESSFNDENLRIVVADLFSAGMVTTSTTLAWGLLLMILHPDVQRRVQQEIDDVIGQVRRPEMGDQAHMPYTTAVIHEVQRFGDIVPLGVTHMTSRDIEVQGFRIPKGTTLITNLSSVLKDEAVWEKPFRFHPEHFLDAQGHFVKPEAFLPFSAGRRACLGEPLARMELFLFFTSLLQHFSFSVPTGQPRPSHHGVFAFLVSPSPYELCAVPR
For data set [17], the target named is Cytochrome P450 2C19 (Homo sapiens, UniProt P33261). The data set can be described thus: Inhibition of human CYP2C19 by luminometry. The class given is ADME. The procedure, abridged:
as §3

Data set [18] deals with Cytochrome P450 3A4 (Homo sapiens, UniProt P08684). The experiment in a line: Inhibition of human CYP3A4 by luminometry. The format is ADME. Summed up: as §3
Chain of Cytochrome P450 3A4 (P08684 whole entry): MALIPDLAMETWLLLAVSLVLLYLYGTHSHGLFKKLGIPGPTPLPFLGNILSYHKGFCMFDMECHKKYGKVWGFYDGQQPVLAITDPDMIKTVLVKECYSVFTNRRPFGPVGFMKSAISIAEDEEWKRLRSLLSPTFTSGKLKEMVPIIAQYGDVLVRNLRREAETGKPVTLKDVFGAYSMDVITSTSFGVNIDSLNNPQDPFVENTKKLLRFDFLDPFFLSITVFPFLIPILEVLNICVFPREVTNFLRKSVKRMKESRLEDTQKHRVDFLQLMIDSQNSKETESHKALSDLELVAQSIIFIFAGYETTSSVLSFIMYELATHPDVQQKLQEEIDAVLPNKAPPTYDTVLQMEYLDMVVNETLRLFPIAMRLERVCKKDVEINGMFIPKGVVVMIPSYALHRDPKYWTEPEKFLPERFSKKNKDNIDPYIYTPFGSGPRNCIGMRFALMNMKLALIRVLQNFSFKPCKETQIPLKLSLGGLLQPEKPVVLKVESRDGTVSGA
Data set [19] is described as follows: Half life in Sprague-Dawley rat at 10 mg/kg, po by LC/MS/MS method. Conditions: in vivo. The format is ADME, organism-based. The procedure, abridged: (§4)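 Sprague-Dawley rats, 2 male and 1 female per compound per route, parallel design. Vehicle 5% DMSO, 10% solutol, 85% HPBCD; IV 5 mg/kg bolus via tail vein, oral 10 mg/kg. Blood into K2-EDTA tubes at several time points, centrifuged, plasma analysed by LC/MS/MS; non-compartmental analysis.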

The nature of data set [20]: Oral bioavailability in Sprague-Dawley rat at 10 mg/kg by LC/MS/MS method. The format is ADME, organism-based. Particulars: in vivo. The procedure, abridged: as §4
Data set [21] in a line: Half life in Sprague-Dawley rat at 5 mg/kg, iv by LC/MS/MS method. Particulars: in vivo. The class given is ADME, organism-based. The procedure, abridged: as §4
The test system of data set [22] is Vero. The data set can be described thus: Cytotoxicity against African green monkey Vero cells by WST dye based CCK8 assay. The class given is cell-based. Particulars: Chlorocebus sabaeus. The procedure, abridged: (§5)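 CCK-8 survival assay: WST-8 tetrazolium reduced by cellular dehydrogenases to orange formazan, giving living-cell count; compounds tested up to 100 µM maximum.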

For data set [23], the system named is HFL1. The experiment in a line: Cytotoxicity against human HFL1 cells by WST dye based CCK8 assay. The class given is cell-based. The procedure, abridged:
as §5

The subject of data set [24] is L929. The data set can be described thus: Cytotoxicity against mouse L929 cells by WST dye based CCK8 assay. The class given is cell-based. The procedure, abridged: as §5
Data set [25] can be described thus: Cytotoxicity against mouse NIH/3T3 cells by WST dye based CCK8 assay. The format is cell-based. Conditions: NIH3T3. Summed up:
as §5

Data set [26] in a line: Cytotoxicity against CHOK1 cells by WST dye based CCK8 assay. Conditions: Cricetulus griseus, CHO-K1. The format is cell-based. The procedure, abridged: as §5

Chain of Cytochrome P450 2C9 (P11712 whole entry): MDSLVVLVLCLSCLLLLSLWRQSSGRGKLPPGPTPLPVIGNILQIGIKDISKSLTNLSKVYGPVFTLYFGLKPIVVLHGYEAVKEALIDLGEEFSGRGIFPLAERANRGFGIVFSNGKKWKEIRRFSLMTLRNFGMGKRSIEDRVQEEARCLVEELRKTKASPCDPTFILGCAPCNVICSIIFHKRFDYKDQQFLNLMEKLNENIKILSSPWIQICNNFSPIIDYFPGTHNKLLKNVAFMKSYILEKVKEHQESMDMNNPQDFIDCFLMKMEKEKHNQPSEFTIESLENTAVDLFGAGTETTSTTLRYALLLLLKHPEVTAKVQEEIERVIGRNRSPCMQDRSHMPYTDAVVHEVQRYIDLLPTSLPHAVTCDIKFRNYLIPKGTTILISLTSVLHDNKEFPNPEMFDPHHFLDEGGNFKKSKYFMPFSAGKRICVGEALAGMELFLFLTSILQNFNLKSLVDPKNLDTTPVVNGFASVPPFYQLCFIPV
Chain of Cytochrome P450 2C19 (P33261 whole entry): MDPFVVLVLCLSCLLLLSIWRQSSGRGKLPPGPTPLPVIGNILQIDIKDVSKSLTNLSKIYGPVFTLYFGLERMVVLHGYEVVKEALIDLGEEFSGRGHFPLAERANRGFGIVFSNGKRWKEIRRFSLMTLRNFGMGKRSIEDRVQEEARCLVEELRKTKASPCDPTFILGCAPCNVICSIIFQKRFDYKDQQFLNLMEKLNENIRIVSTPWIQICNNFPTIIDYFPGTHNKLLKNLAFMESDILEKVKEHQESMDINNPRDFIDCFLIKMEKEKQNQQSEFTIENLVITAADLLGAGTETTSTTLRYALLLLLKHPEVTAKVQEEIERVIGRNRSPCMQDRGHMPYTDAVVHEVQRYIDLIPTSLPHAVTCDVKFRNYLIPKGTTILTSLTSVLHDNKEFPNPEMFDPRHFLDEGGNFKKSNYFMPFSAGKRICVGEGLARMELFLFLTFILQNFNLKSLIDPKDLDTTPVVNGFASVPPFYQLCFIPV

The term inhibition denotes the percentage by which the read-out fell short of the control. With `COC(=O)N[C@H](C(=O)N1CCC[C@H]1c1ncc(-c2ccc(-c3ccc(-c4cnc([C@@H]5CCCN5C(=O)[C@@H](NC(=O)OC)C(C)C)[nH]4)cc3)cc2)[nH]1)C(C)C`, the inhibition result in data set [1] and in data set [2] was “Active” throughout.

Take `O=[N+]([O-])c1ccc2c(c1)Cc1ccccc1-2` [2-NITROFLUORENE]: the “fold change (FC)” value in data set [3] is on record as 10.2.

Consider `COC(=O)N[C@@H](C(=O)N1CCC[C@H]1C(=O)Nc1ccc(-c2ccc(NC(=O)[C@@H]3CCCN3C(=O)[C@H](NC(=O)OC)c3ccccc3)cc2C(F)(F)F)c(C(F)(F)F)c1)c1ccccc1` (stereo in doubt; form 1), for which, in data set [4], the outcome was Active.

As usually defined, the EC50 is the concentration at which the effect is half-maximal. In general, CC50 refers to the concentration that lowers cell viability or growth by half. One may read the half-life as how long it takes for the measured level to halve. By bioavailability is commonly meant dose-corrected exposure relative to a reference, in per cent. The IC50 is the midpoint of a concentration-inhibition curve. Take `COC(=O)N[C@@H](C(=O)N1CCC[C@H]1C(=O)Nc1ccc2c(c1)C(F)(F)c1cc(NC(=O)[C@@H]3CCCN3C(=O)[C@H](NC(=O)OC)c3ccccc3)ccc1-2)c1ccccc1`: the “fold change (FC)” value in data set [5] was 1.3; in data set [6] it was 0.9; in [7] it was 1.1; in data set [8] it was 0.9. Besides, the concentration giving a half-maximal response (EC50) in [9] is 0.059 nM; in [10] it was 3 pM; in [14], over 100 µM; in data set [15], 277 nM; in [16], over 100 µM; in [17], 13.9 µM. Also, the concentration for a half-maximal effect (EC50) in data set [18] was 976 nM. The same compound yielded a CC50 in data set [11] of over 25 µM. The compound also came in with an inhibition at 10 µM in data set [12] of 39.1%. For the same compound, the remaining at 0.5 h, 1 µM in data set [13] came to 92%. The half-life in data set [19] was 101 min; in data set [21], 54 min. Also, in data set [20], the bioavailability amounted to 7.6%. Further, the inhibition entry in data set [1] and in [2] was “Active” in each case. Besides, the IC50 in data set [22], in data set [23], in data set [24], in [25] and in [26] was over 100 µM throughout.
